# ChEMBL document CHEMBL3396998, “Synthesis and antitubercular evaluation of 4-carbonyl piperazine substituted 1,3-benzothiazin-4-one derivatives” (Bioorg Med Chem Lett, 2015)
# Legend:
# [1] = Aqueous solubility of the compound by HPLC method; assay type: physicochemical; conditions: water
# [2] = Cytotoxicity against African green monkey Vero cells after 72 hrs by MTT assay; assay type: cell-based; conditions: chlorocebus sabaeus
# How it was run: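 Vero cells were exposed to each compound over a broad concentration range. Viability was read by MTT, and cytotoxicity was reported as IC50.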
# [3] = test system: Mycobacterium tuberculosis; experiment: Antitubercular activity against Mycobacterium tuberculosis H37Ra ATCC 25177 by MABA method; assay type: functional
# [4] = Ratio of aqueous solubility of BTZ038 to aqueous solubility of the compound by HPLC method; assay type: physicochemical; conditions: buffer
# [5] = Ratio of aqueous solubility of PBTZ169 to aqueous solubility of the compound by HPLC method; assay type: physicochemical; conditions: buffer
Compound,solubility [1] [µg/mL],CC50 at 72 h [2] [µM],MIC90 [3] [µM],Ratio [4],Ratio [5]
CC(C)(C)C(=O)N1CCN(c2nc(=O)c3cc(C(F)(F)F)cc([N+](=O)[O-])c3s2)CC1,5.87,> 125,0.031,,
O=C(C1CCCCC1)N1CCN(c2nc(=O)c3cc(C(F)(F)F)cc([N+](=O)[O-])c3s2)CC1,3.24,88.7,0.031,,
O=C(C1CCC1)N1CCN(c2nc(=O)c3cc(C(F)(F)F)cc([N+](=O)[O-])c3s2)CC1,39.3,> 125,0.031,,
CCCCC(=O)N1CCN(c2nc(=O)c3cc(C(F)(F)F)cc([N+](=O)[O-])c3s2)CC1,42.5,> 125,0.031,,
Cc1ccc(C(=O)N2CCN(c3nc(=O)c4cc(C(F)(F)F)cc([N+](=O)[O-])c4s3)CC2)cc1,6.7,> 125,0.031,,
COc1cccc(C(=O)N2CCN(c3nc(=O)c4cc(C(F)(F)F)cc([N+](=O)[O-])c4s3)CC2)c1,0.91,> 125,0.031,,
COc1ccc(CC(=O)N2CCN(c3nc(=O)c4cc(C(F)(F)F)cc([N+](=O)[O-])c4s3)CC2)cc1,2.72,> 125,0.13,,
O=C(c1ccccc1F)N1CCN(c2nc(=O)c3cc(C(F)(F)F)cc([N+](=O)[O-])c3s2)CC1,3.1,> 125,0.008,,
COc1ccccc1C(=O)N1CCN(c2nc(=O)c3cc(C(F)(F)F)cc([N+](=O)[O-])c3s2)CC1,13.6,> 125,0.063,,
CSCC(=O)N1CCN(c2nc(=O)c3cc(C(F)(F)F)cc([N+](=O)[O-])c3s2)CC1,15.2,> 125,0.13,,
O=C(c1ccc(Cl)cc1)N1CCN(c2nc(=O)c3cc(C(F)(F)F)cc([N+](=O)[O-])c3s2)CC1,5.19,> 125,0.016,,
O=C(C1CCCC1)N1CCN(c2nc(=O)c3cc(C(F)(F)F)cc([N+](=O)[O-])c3s2)CC1,5.34,120,0.016,,
O=C(c1ccccc1Cl)N1CCN(c2nc(=O)c3cc(C(F)(F)F)cc([N+](=O)[O-])c3s2)CC1,8.18,> 125,0.016,,
CC(C)(C)c1ccc(C(=O)N2CCN(c3nc(=O)c4cc(C(F)(F)F)cc([N+](=O)[O-])c4s3)CC2)cc1,1.25,> 125,0.016,,
O=C(N1CCN(c2nc(=O)c3cc(C(F)(F)F)cc([N+](=O)[O-])c3s2)CC1)C12CC3CC(CC(C3)C1)C2,2.95,> 125,0.031,,
CC(C)CC(=O)N1CCN(c2nc(=O)c3cc(C(F)(F)F)cc([N+](=O)[O-])c3s2)CC1,66.3,> 125,0.031,,

Compound,solubility [1] [µg/mL],CC50 at 72 h [2] [µM],MIC90 [3] [µM],Ratio [4],Ratio [5]
COc1ccc(C(=O)N2CCN(c3nc(=O)c4cc(C(F)(F)F)cc([N+](=O)[O-])c4s3)CC2)cc1,0.22,> 125,0.13,,
CCc1ccc(C(=O)N2CCN(c3nc(=O)c4cc(C(F)(F)F)cc([N+](=O)[O-])c4s3)CC2)cc1,< 0.1,> 125,0.031,,
CCC(C)C(=O)N1CCN(c2nc(=O)c3cc(C(F)(F)F)cc([N+](=O)[O-])c3s2)CC1 (stereo not drawn),104,> 125,0.008,100,10
O=c1nc(N2CCN(CC3CCCCC3)CC2)sc2c([N+](=O)[O-])cc(C(F)(F)F)cc12 [MACOZINONE],9.07,> 125,< 0.004,,
O=C(C1CC1)N1CCN(c2nc(=O)c3cc(C(F)(F)F)cc([N+](=O)[O-])c3s2)CC1,52.9,> 125,0.13,,
O=C(c1ccccc1[N+](=O)[O-])N1CCN(c2nc(=O)c3cc(C(F)(F)F)cc([N+](=O)[O-])c3s2)CC1,2.15,> 125,0.13,,
CC(C)(C)C1CCC(C(=O)N2CCN(c3nc(=O)c4cc(C(F)(F)F)cc([N+](=O)[O-])c4s3)CC2)CC1 (stereo not drawn),< 0.1,> 125,0.004,,
CC(=O)N1CCN(c2nc(=O)c3cc(C(F)(F)F)cc([N+](=O)[O-])c3s2)CC1,83.9,> 125,> 0.13,,
CC1COC2(CCN(c3nc(=O)c4cc(C(F)(F)F)cc([N+](=O)[O-])c4s3)CC2)O1 (racemic),0.94,> 125,0.004,,
O=C(c1ccc(F)cc1)N1CCN(c2nc(=O)c3cc(C(F)(F)F)cc([N+](=O)[O-])c3s2)CC1,1.69,> 125,0.031,,
CCCC(=O)N1CCN(c2nc(=O)c3cc(C(F)(F)F)cc([N+](=O)[O-])c3s2)CC1,2.46,> 125,0.13,,
O=C(c1ccc(C(F)(F)F)cc1)N1CCN(c2nc(=O)c3cc(C(F)(F)F)cc([N+](=O)[O-])c3s2)CC1,7.53,> 125,0.031,,
O=C(c1ccc([N+](=O)[O-])cc1)N1CCN(c2nc(=O)c3cc(C(F)(F)F)cc([N+](=O)[O-])c3s2)CC1,1.67,> 125,0.063,,
O=C(CC1CCCCC1)N1CCN(c2nc(=O)c3cc(C(F)(F)F)cc([N+](=O)[O-])c3s2)CC1,0.12,> 125,0.016,,
O=C(c1cccc(F)c1)N1CCN(c2nc(=O)c3cc(C(F)(F)F)cc([N+](=O)[O-])c3s2)CC1,0.2,> 125,0.016,,
CCC(=O)N1CCN(c2nc(=O)c3cc(C(F)(F)F)cc([N+](=O)[O-])c3s2)CC1,3.29,> 125,0.016,,
